Measurements taken from ChEMBL document CHEMBL1759902, “Synthesis and structure-activity relationship of N-(2-arylethyl) isoquinoline derivatives as human scavenger receptor CD36 antagonists” (Eur J Med Chem, 2011).
Active and inactive are the calls of the source. The calls are words filed in the database; no cut-off is given here. Non-standard residues stand in square brackets, D forms with d. Residues, ends and D or L forms follow the SMILES beside them. dTrp(2-Me) = Cc1[nH]c2ccccc2c1C[C@@H](N)C(=O)O

Columns and labels:
Platelet glycoprotein 4 [1] = target: T1, Platelet glycoprotein 4 (Homo sapiens, UniProt P16671); assay: Antagonist activity at human CD36-oxLDL binding after 2 hrs by ELISA
T1 sequence (P16671 whole entry): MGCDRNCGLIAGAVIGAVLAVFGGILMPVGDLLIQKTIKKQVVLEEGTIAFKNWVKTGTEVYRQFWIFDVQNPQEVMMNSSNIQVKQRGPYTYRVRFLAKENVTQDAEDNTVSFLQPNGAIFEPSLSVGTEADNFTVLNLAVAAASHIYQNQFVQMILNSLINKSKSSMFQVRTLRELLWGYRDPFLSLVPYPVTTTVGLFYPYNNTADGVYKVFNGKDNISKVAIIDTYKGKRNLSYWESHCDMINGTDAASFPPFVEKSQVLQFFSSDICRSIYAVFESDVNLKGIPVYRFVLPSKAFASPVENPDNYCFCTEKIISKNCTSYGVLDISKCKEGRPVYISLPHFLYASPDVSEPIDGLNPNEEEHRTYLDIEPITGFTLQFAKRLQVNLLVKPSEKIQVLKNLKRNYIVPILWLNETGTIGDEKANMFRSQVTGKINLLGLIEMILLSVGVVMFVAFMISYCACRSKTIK
In short: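 Plate wells coated with oxLDL at 4 °C for 8–12 h, washed with PBS and blocked in PBS/1% BSA for 1–2 h at 4 °C. His-tagged CD36 or vector control protein added for 1 h at 4 °C, then compound or hexarelin, incubated 2 h.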

Platelet glycoprotein 4 [2] = target: T1, Platelet glycoprotein 4; assay: Antagonist activity at human CD36 expressed in insect Sf9 cells assessed as inhibition of DiL-acetylated LDL uptake at 10 ug/ml after 5 hrs by fluorometric analysis; assay type: functional
In short: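 Sf9 cells in Grace's medium with 10% heat-inactivated FBS at 27 °C, plated at 6.0×10⁵ cells/well, infected 1 h with recombinant hCD36 or wild-type baculovirus, then refed. After two days, washed into Grace/0.5% BSA. Compound added from DMSO for 1 h at 27 °C, then DiI-AcLDL.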

Platelet glycoprotein 4 [3] = target: T1, Platelet glycoprotein 4; assay: Antagonist activity at human CD36-oxLDL binding at 10 ug/mL after 2 hrs by ELISA
Platelet glycoprotein 4 [4] = target: T1, Platelet glycoprotein 4; assay: Antagonist activity at human CD36-oxLDL binding at 10 uM after 2 hrs by ELISA

SMILES	IC50 (Platelet glycoprotein 4 [1]) [µM]	inhibition (Platelet glycoprotein 4 [2])	inhibition (Platelet glycoprotein 4 [3]) [%]	inhibition (Platelet glycoprotein 4 [4]) [%]
COc1ccc2cc[n+](CCc3ccccc3)cc2c1O	0.633	Active	77.9	–
COc1cc2c[n+](CCc3ccccc3C)c(O)cc2cc1O	–	–	< 10	–
Oc1ccc2cc[n+](CCc3ccccc3F)cc2c1	–	–	21.7	–
COc1cc2c[n+](CCc3cccc(F)c3)c(O)cc2cc1O	–	–	< 10	–
COc1ccc2cc[n+](CCc3ccccc3)cc2c1OC	–	–	< 10	–
COc1cc2cc[n+](CCc3ccccc3)cc2cc1OC	–	–	10	–
COc1cc2cc[n+](CCc3ccc(Cl)cc3)cc2cc1OC	–	–	< 10	–
COc1cc2cc[n+](CCc3cccc(C(F)(F)F)c3)cc2cc1OC	–	–	< 10	–
COc1ccc2cc[n+](CCc3ccccc3C)cc2c1O	–	–	11.5	–
COc1cc2c[n+](CCc3cccc(Cl)c3)c(O)cc2cc1O	–	–	33.2	–
Oc1ccc2cc[n+](CCc3ccccc3)cc2c1	–	–	< 10	–
COc1ccc2cc[n+](CCc3ccc(F)cc3)cc2c1O	–	–	29.6	–
COc1ccc2cc[n+](CCc3ccccc3C)cc2c1OC	4.36	Active	46.6	–
COc1ccc(CC[n+]2ccc3ccc(OC)c(O)c3c2)cc1	–	–	< 10	–
COc1cc2c[n+](CCc3ccccc3)ccc2cc1O	–	–	31	–
COc1ccc(CC[n+]2ccc3ccc(O)cc3c2)cc1	–	–	28.7	–
COc1cc2c[n+](CCc3cccc(Cl)c3)ccc2cc1O	–	–	33.6	–

More lines, now with the values ahead:

IC50 (Platelet glycoprotein 4 [1]) [µM]	inhibition (Platelet glycoprotein 4 [2])	inhibition (Platelet glycoprotein 4 [3]) [%]	inhibition (Platelet glycoprotein 4 [4]) [%]	SMILES
–	–	20.9	–	COc1cc2cc[n+](CCc3cccc(F)c3)cc2cc1OC
–	–	28.6	–	COc1ccc(CC[n+]2ccc3cc(OC)c(OC)cc3c2)cc1
–	–	–	37.6	Cc1[nH]c2ccccc2c1C[C@@H](NC(=O)[C@@H](N)Cc1c[nH]cn1)C(=O)N[C@@H](C)C(=O)N[C@@H](Cc1c[nH]c2ccccc12)C(=O)N[C@H](Cc1ccccc1)C(=O)N[C@@H](CCCCN)C(N)=O (H-H[dTrp(2-Me)]AW[dF]K-NH2)
–	Active	76.3	–	COc1ccc(CC[n+]2ccc3cc(O)c(OC)cc3c2)cc1
3.39	Active	48.4	–	Oc1ccc2cc[n+](CCc3cccc(C(F)(F)F)c3)cc2c1
–	–	47.4	–	COc1ccc2cc[n+](CCc3ccccc3)cc2c1
–	–	25.4	–	COc1ccc2cc[n+](CCc3ccc(Cl)cc3)cc2c1OC
6.9	Active	52.1	–	COc1ccc2cc[n+](CCc3cccc(F)c3)cc2c1OC
–	–	< 10	–	COc1cc2c[n+](CCc3ccc(Cl)cc3)ccc2cc1O
5.99	Active	42.4	–	COc1cc2c[n+](CCc3ccc(F)cc3)ccc2cc1O
